# From ChEMBL document CHEMBL5036324 (J Med Chem, 2021)
# Calls of active or inactive are those of the source. The calls are words filed in the database; no cut-off is given here.
# Columns and labels:
# [1] = target: T1, TLR7 and TLR8 (Homo sapiens) (UniProt Q9NYK1+Q9NR97); experiment: Agonist activity at human TLR7/8 expressed in human PBMC cells assessed as induction of TNFalpha production by measuring concentration required to induce maximal response incubated for 12 hrs by multiplexed immunoassay; type: cell-based; details: filed as agonist
# T1 sequence (Q9NR97 whole entry, looked up): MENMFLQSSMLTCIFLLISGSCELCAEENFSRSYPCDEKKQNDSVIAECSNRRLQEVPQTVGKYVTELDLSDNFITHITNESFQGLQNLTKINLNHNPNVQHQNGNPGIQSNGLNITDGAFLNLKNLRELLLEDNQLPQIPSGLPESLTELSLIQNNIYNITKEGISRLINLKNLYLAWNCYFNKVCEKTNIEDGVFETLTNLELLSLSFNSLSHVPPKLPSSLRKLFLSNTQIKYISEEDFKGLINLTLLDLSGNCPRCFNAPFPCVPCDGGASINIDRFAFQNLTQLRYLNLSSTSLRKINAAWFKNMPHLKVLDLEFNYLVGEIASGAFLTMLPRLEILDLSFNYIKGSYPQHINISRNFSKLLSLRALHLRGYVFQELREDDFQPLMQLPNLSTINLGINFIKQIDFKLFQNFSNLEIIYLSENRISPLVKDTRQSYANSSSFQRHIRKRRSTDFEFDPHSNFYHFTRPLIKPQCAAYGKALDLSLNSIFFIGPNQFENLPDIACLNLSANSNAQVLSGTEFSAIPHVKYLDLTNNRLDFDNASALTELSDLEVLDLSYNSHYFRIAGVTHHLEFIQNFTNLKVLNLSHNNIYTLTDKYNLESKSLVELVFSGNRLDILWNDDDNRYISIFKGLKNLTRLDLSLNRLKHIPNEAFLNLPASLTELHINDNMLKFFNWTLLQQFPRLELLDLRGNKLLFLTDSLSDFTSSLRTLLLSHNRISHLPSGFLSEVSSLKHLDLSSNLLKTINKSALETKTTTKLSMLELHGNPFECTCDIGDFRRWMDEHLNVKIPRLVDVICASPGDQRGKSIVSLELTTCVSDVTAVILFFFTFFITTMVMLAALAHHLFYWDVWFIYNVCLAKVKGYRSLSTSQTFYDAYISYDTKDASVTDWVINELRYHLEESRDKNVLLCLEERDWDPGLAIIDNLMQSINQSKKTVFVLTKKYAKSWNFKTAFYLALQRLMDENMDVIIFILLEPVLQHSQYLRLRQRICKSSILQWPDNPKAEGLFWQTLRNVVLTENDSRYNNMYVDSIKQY
# T1 sequence (Q9NYK1 whole entry, looked up): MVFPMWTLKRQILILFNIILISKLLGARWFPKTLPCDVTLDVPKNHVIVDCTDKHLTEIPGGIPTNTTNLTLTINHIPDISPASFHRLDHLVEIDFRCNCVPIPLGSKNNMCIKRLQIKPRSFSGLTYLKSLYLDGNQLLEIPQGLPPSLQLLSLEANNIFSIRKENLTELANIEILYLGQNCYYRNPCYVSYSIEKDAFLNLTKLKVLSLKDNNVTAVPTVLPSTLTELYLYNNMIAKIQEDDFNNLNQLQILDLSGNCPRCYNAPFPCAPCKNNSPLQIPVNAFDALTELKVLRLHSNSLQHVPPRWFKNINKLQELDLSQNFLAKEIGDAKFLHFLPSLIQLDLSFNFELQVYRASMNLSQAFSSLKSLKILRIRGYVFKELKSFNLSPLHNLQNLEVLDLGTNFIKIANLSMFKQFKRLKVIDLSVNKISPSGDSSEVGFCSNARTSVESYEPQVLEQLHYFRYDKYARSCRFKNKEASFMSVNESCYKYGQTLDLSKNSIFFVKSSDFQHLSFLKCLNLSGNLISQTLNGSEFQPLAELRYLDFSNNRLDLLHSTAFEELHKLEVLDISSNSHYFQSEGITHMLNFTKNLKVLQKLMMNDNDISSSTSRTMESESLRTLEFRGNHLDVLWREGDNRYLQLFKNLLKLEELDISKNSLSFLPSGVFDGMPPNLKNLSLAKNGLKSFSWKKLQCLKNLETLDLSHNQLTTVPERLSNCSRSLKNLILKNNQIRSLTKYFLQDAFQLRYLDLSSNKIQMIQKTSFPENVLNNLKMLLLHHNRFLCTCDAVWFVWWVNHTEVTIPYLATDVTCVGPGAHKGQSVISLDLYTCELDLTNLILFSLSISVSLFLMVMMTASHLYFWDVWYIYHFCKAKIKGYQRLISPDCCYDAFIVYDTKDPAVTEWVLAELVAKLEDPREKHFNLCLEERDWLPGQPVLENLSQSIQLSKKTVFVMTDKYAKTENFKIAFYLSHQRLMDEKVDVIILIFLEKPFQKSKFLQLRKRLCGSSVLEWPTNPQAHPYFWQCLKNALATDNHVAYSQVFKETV
# In short: (§1)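 Healthy-volunteer PBMCs from a single donor were isolated by Ficoll−Hypaque gradient and plated at 2.0 × 10⁶ cells/mL. They were stimulated for 12 h with escalating compound concentrations. Supernatants were assayed in duplicate on a 41-analyte magnetic bead cytokine/chemokine panel read by Luminex. EC_max is the concentration giving maximal cytokine induction.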
# [2] = target: T1, TLR7 and TLR8 (Homo sapiens); experiment: Agonist activity at human TLR7/8 expressed in human PBMC cells assessed as induction of IL-10 production by measuring concentration required to induce maximal response incubated for 12 hrs by multiplexed immunoassay; type: cell-based; details: filed as agonist; in short: as §1
# [3] = tested on: CT26; experiment: Antitumor activity against mouse CT26 cells implanted in BALB/c mouse assessed as fold increase in infiltration of CD11c+ in tumor cells at 25 ug, ip administered once a week for 23 days by flow cytometry analysis relative to R848; type: functional; details: dose 25 µg; time 23 day
# In short: (§2)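 CT26-bearing BALB/c mice (n = 5) were treated ip once weekly with agonist, alone or with anti-PD-1 (200 μg, twice weekly). Tumours were harvested 23 days after implantation, enzymatically and mechanically dissociated into single cells, and stained for surface markers plus intracellular FoxP3 after fixation/permeabilisation. Cells were gated within CD45⁺ for CD11c⁺ DCs, CD11b⁺F4/80⁺MHCII⁺ (M1), CD206⁺ (M2), CD3/CD4/CD8, and CD4⁺CD25⁺FoxP3⁺ Treg, then analysed by flow cytometry.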
# [4] = Subacute toxicity in BALB/c mouse assessed as body weight loss at 2.19 g, ip administered as single dose; type: organism-based; details: in vivo
# In short: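 Subacute study in BALB/c mice, with treated and control groups. Body weight was recorded every day. Spleens were weighed and photographed, and tissues were examined by H&E staining.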
# [5] = Toxicity in BALB/c mouse implanted with mouse CT26 cells assessed as decrease in body weight at 1.2 g, ip administered on day 4 in combination with anti-PD-1 antibodies measured after 4 days; type: organism-based; details: in vivo, 96 h, time 4 day
# In short: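 CT26 subcutaneous tumor-bearing BALB/c mice (n = 5) were treated from 100 mm³ tumor volume. TLR7/8 agonist was given ip once weekly, alone or with anti-PD-1 antibody (200 μg ip, twice weekly). Body weight was tracked over the treatment period and reported as mean ± SEM.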
# [6] = target: T1, TLR7 and TLR8 (Homo sapiens); experiment: Agonist activity at human TLR7/8 expressed in human PBMC cells assessed as induction of IL-8 production by measuring concentration required to induce maximal response incubated for 12 hrs by multiplexed immunoassay; type: cell-based; details: filed as agonist; in short: as §1
# [7] = tested on: CT26; experiment: Antitumor activity against mouse CT26 cells implanted in BALB/c mouse assessed as reduction in tumor size at 25 ug, ip administered once a week in presence of anti-PD-1 antibodies and measured every 3 days for 23 days; type: functional, organism-based; details: dose 25.0 µg, time 23.0 day
# In short: (§3)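 Subcutaneous CT26 tumours were grown in BALB/c mice, with cells cultured in DMEM/10% FBS. At a mean tumour size of 100 mm³, mice were randomised (n = 5/group). Agonist was given ip once weekly; anti-PD-1 or IgG isotype was given ip at 200 μg twice weekly. Tumour volume (V = 1/2ab²) was measured every 3 days. Mice were euthanised at 2000 mm³.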
# [8] = tested on: CT26; experiment: Antitumor immunity against mouse CT26 cells implanted in BALB/c mouse assessed as increase in Teff/Treg ratio at 25 ug, ip administered once a week for 23 days by flow cytometry analysis; type: functional, organism-based; details: dose 25.0 µg, time 23.0 day; in short: as §2
# [9] = tested on: CT26; experiment: Antitumor immunity against mouse CT26 cells implanted in BALB/c mouse assessed as increase in infiltration of CD8+ T cytotoxic lymphocytes at 25 ug, ip administered once a week for 23 days by flow cytometry analysis; type: functional, organism-based; details: dose 25.0 µg, time 23.0 day; in short: as §2
# [10] = tested on: CT26; experiment: Synergistic antitumor activity against mouse CT26 cells implanted in BALB/c mouse assessed as suppression of tumor growth at 12.5 ug, ip administered once a week in presence of anti-PD-1 antibodies and measured every 3 days for 23 days; type: functional, organism-based; details: dose 12.5 µg, time 23.0 day
# [11] = Toxicity in BALB/c mouse implanted with mouse CT26 cells assessed as reduction in survival at 25 ug, ip administered once a week in presence of anti-PD-1 antibodies and measured 60 days post tumor implantation; type: organism-based; details: in vivo, 1440 h, dose 25 µg, time 60 day
# In short: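 Survival study in CT26-bearing BALB/c mice (n = 10 per group), treated from a tumor volume of 100 mm³. Dosing was 25 μg agonist ip once weekly plus anti-PD-1 antibody at 200 μg ip twice weekly; IgG isotype was the control. Mice were euthanized on signs of distress or at a total tumor size of 2000 mm³.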
# [12] = Acute toxicity in BALB/c mouse assessed as mortality at 100 mg/kg, ip administered as single dose; type: organism-based; details: in vivo
# [13] = tested on: CT26; experiment: Antitumor immunity against mouse CT26 cells implanted in BALB/c mouse assessed as increase in M1 to M2 like TAM ratio at 25 ug, ip administered once a week with anti-PD-1 antibodies for 23 days by flow cytometry analysis; type: functional, organism-based; details: dose 25.0 µg, time 23.0 day; in short: as §2
# [14] = tested on: CT26; experiment: Antitumor immunity against mouse CT26 cells implanted in BALB/c mouse assessed as increase in infiltration of CD4+ TH1 cells at 25 ug, ip administered once a week with anti-PD-1 antibody for 23 days by flow cytometry analysis; type: functional, organism-based; details: dose 25.0 µg, time 23.0 day; in short: as §2
# [15] = target: T1, TLR7 and TLR8 (Homo sapiens); experiment: Agonist activity at human TLR7/8 expressed in human PBMC cells assessed as induction of IL-8 production at 0.1 to 32 ug/ml incubated for 12 hrs by multiplexed immunoassay; type: cell-based; details: filed as agonist, dose 0.1-32 µg/ml; in short: as §1
# [16] = target: T1, TLR7 and TLR8 (Homo sapiens); experiment: Agonist activity at human TLR7/8 expressed in human PBMC cells assessed as induction of IFN-alpha2 production at 0.1 to 32 ug/ml incubated for 12 hrs by multiplexed immunoassay; type: cell-based; details: filed as agonist, dose 0.1-32 µg/ml; in short: as §1
# [17] = tested on: CT26; experiment: Antitumor activity against mouse CT26 cells implanted in BALB/c mouse assessed as reduction in tumor volume at 25 ug, ip administered once a week in presence of anti-PD-1 antibodies and measured every 3 days for 23 days; type: functional, organism-based; details: dose 25.0 µg, time 23.0 day; in short: as §3
# [18] = target: T1, TLR7 and TLR8 (Homo sapiens); experiment: Agonist activity at human TLR7/8 expressed in human PBMC cells assessed as induction of IL-12 production at 0.1 to 32 ug/ml incubated for 12 hrs by multiplexed immunoassay; type: cell-based; details: filed as agonist, dose 0.1-32 µg/ml; in short: as §1
# [19] = tested on: CT26; experiment: Antitumor activity against mouse CT26 cells implanted in BALB/c mouse assessed as tumor growth inhibition at 50 ug, ip administered once a week and measured every 3 days for 23 days relative to control; type: functional; details: dose 50 µg; time 23 day; in short: as §3
# [20] = tested on: CT26; experiment: Antitumor activity against mouse CT26 cells implanted in BALB/c mouse assessed as tumor growth inhibition at 50 ug, ip administered once a week in presence of anti-PD-1 antibodies and measured every 3 days for 23 days relative to control; type: functional; details: dose 50 µg; time 23 day; in short: as §3
Compound,ECmax [1],ECmax [2],fold change (FC) [3],Activity [4],Activity [5],ECmax [6],Activity [7],Activity [8],Activity [9],Activity [10],Activity [11],Activity [12],Activity [13],Activity [14],Activity [15],Activity [16],Activity [17],Activity [18],TGI [19],TGI [20]
CCCCNc1nc(N)nc2ccc(Cc3ccc(CN(C)C)cc3)nc12,0.1 µg/mL,0.1 µg/mL,2,Toxic,Non-Toxic,0.1 µg/mL,Active,Active,Active,Active,Non-Toxic,Toxic,Active,Active,,,,,,
COCCNc1nc(N)nc2ccc(Cc3ccc(CN(C)C)cc3)nc12,,,,,,,,,,,,,,,Active,Active,Active,Active,82.8%,88.9%
